Screening data deposited in PubChem BioAssay by several laboratories.
sPLA2-III inh: Blocks human group III sPLA2 activity | 370,000 tested, 0.56% active | QFRET BODIPY PC-A2 liposome hydrolysis, fluorescence | inhibition, % at 12.2 µM | Q9NZ20;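 active means inhibition above mean plus 3 SD of compounds lying within the high and low control bounds, cut at about 19% in these data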;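 further: 0% = median of test compound wells and 100% = no enzyme DMSO wells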
Target sequence (Q9NZ20 whole entry, looked up): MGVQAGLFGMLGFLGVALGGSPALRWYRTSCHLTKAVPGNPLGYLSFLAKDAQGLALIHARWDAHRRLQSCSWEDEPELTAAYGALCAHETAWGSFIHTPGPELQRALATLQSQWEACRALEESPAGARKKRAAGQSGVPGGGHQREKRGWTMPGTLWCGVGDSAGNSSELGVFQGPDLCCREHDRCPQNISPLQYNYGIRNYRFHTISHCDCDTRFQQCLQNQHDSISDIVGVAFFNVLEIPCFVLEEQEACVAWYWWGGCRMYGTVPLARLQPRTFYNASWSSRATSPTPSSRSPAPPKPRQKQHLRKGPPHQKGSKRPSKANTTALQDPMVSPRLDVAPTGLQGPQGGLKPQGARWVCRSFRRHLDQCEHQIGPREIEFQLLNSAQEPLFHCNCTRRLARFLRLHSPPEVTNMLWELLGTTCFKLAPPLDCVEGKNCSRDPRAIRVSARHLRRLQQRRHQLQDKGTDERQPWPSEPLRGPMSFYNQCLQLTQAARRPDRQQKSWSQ
Arrestin-AP2 inh: human beta-arrestin and AP2 interaction inhibition. FITC-arrestin peptide / GST-AP2 beads, flow cytometry; AP2 beta2 appendage carries R879A mutation. inhibition, % at 10 µM. 340,000 tested, 0.31% active. AID 504490;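 active means inhibition above a set limit, near 3 SD of compounds lacking own fluorescence, cut at about 54% in these data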;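 further: plate controls were DMSO wells for no effect and 5 µM unlabelled arrestin peptide for full effect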
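System: GST-AP2 R879A bound to glutathione beads, E. coli-expressed. Also added: 50 nM FITC-arrestin peptide. Schedule: compound with beads 12 min RT, then probe 1 h RT. Signal: bead flow cytometry, FITC channel. Read-out basis: percent response.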
Lipid droplet: hepatic lipid droplet formation modulation; inhibition, % at 6.5 µM; 240,000 tested, 0.4% active; AML12 mouse hepatocytes, oleate lipid droplets, BODIPY imaging; AID 1656;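 active means lipid droplet intensity inhibited by at least 50%, with more than 500 cells counted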
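System: AML12 hepatocytes (mouse). Probe or stimulus: oleic acid at 100 µM to induce lipid droplet formation. Times: overnight treatment with compound plus oleate. Detection: Image-based BODIPY and DAPI two-channel analysis. Evaluation: percent inhibition of filter-corrected integrated lipid droplet intensity per well.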
M18AAP inhibitor: blocks P. falciparum M18 aspartyl aminopeptidase; recombinant PfM18AAP, H-Glu-NHMec fluorogenic cleavage; inhibition, % at 7.35 µM; 290,000 tested, 1.2% active;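 active means inhibition above the campaign mean inhibition over all tested compounds plus 3 SD, cut at about 28% in these data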;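 further: 0% = plate median of test compound wells and 100% = 2 mM ZnCl2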
CendR NRP1 mod: modulators of CendR peptide binding to human neuropilin-1. O14786. FAM-RPARPAR peptide binding to NRP-1, fluorescence polarization. inhibition, % at 25 µM. 360,000 tested, 0.85% active;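 active means inhibition or corrected inhibition above about 18%, plus a signal ratio from 0.5 to 1.5, limit read from the data, passing the limit was not always enough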
HTR2A ag: mouse HTR2A agonism via beta-arrestin recruitment; activation, % at 7.6 µM; 360,000 tested, 0.66% active; CHO-K1 mHTR2A beta-arrestin complementation, luminescence; percent of 30 µM serotonin response;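 active means activation above a run cutoff, the mean activation of all tested compounds plus 3 SD, cut at about 14% in these data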;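 further: 0% = plate median of compound wells and 100% = 30 µM serotonin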
MOR ag counter: counter-screen for mouse HTR2A agonists: human mu opioid receptor agonists; shares compounds with HTR2A ag; U2OS OPRM1 beta-arrestin PathHunter, luminescence; DMSO 0%, DAMGO 9.3 µM 100%; 2,300 tested, 5.3% active; activation, % at 9.3 µM;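 active means mean activation above the mean of DMSO-only wells plus 3 SD, cut at about 0.5% in these data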
HTR2A ag conf: confirmation of mouse HTR2A serotonin receptor agonists. shares compounds with HTR2A ag. CHO-K1 PathHunter beta-arrestin recruitment, luminescence; DMSO 0%, 30 µM serotonin 100%. activation, % at 7.6 µM. 2,300 tested, 19% active;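 active means mean activation across triplicates above the hit threshold derived in the original primary screen, cut at about 15% in these data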
Numbers without * were called inactive. Only some compounds are listed: those with a hit (about 3.3% of all), similar ones and a draw of the others.

`O=C1Nc2ccccc2-n2nnnc2C1N1CCN(c2ccc(F)cc2)CC1` (configuration not stated) gave sPLA2-III inh -6.2, CendR NRP1 mod 3.1 and HTR2A ag -4.5.
C=CCn1c(SCC(=O)NCC2CCCO2)nc2sc(CC)cc2c1=O (configuration not stated) was read as sPLA2-III inh -2.4, Arrestin-AP2 inh 12.1, CendR NRP1 mod 2.9, HTR2A ag 16.6*, MOR ag counter 0.3 and HTR2A ag conf 2.2.
`CCCC(=O)Nc1c(-c2ccccc2)c(=O)c(C)nn1-c1ccc(Cl)cc1` gave sPLA2-III inh 1.5, Arrestin-AP2 inh 1.0, Lipid droplet 17.7, M18AAP inhibitor 3.4, CendR NRP1 mod -3.7, HTR2A ag 15.3*, MOR ag counter -0.7 and HTR2A ag conf -3.2.
O=C(N/N=C/c1sc2ccccc2c1O)c1ccccc1 was read as Arrestin-AP2 inh 2.7, Lipid droplet 0.5, M18AAP inhibitor 17.6, CendR NRP1 mod 135.1 and HTR2A ag -6.1.
For c1cnc(N2CCN(Cc3ccc4c(c3)OCO4)CC2)nc1 the results were sPLA2-III inh -8.6, Arrestin-AP2 inh 1.3, Lipid droplet -12.6, M18AAP inhibitor 3.4, CendR NRP1 mod 4.5, HTR2A ag 41.7*, MOR ag counter -0.1 and HTR2A ag conf 169.0*.
CC(=O)N1CC(C)Sc2ccc(S(=O)(=O)NCc3ccccc3Cl)cc21 (configuration not stated) was read as sPLA2-III inh -20.4, Arrestin-AP2 inh -15.8, Lipid droplet -0.7, M18AAP inhibitor -14.8, CendR NRP1 mod 8.4 and HTR2A ag -0.8.
CCOC(=O)[C@]12CCCC=C1N(Cc1ccc3c(c1)OCO3)C(=O)[C@H](CC(=O)NCCC(C)C)C2 was read as sPLA2-III inh 1.0, CendR NRP1 mod 4.2 and HTR2A ag -2.6.
Screening CCCCCOC(=O)C1=C(C)Nc2nnnn2C1c1ccccc1Cl (configuration not stated) returned sPLA2-III inh -29.1, Arrestin-AP2 inh -0.9, Lipid droplet 24.3, M18AAP inhibitor -3.7, CendR NRP1 mod 4.3, HTR2A ag 19.3*, MOR ag counter 0.5* and HTR2A ag conf 1.9.
`COC(=O)C(C(=O)OC)c1ncccc1[N+](=O)[O-]` gave sPLA2-III inh 6.7, Arrestin-AP2 inh 29.9, Lipid droplet 4.1, M18AAP inhibitor -1.0, CendR NRP1 mod 5.1 and HTR2A ag 7.7.
For Cc1ccc(CNC(=O)c2ccc(N3CCC4(CC3)CC(c3cccc(Br)c3)=NO4)c([N+](=O)[O-])c2)cc1 the results were sPLA2-III inh 5.0, Arrestin-AP2 inh 21.0, CendR NRP1 mod -7.3, HTR2A ag 14.4*, MOR ag counter -0.6 and HTR2A ag conf -0.2.
Screening Cc1nc2c(c(=O)c3ccccc3n2C)c(=O)n1-c1ccc(F)cc1 returned sPLA2-III inh 7.7, Arrestin-AP2 inh 27.8, Lipid droplet 11.1, M18AAP inhibitor -6.6, CendR NRP1 mod 4.6 and HTR2A ag 1.9.
COc1cccc(/C=N/NC(=O)c2cccc(N3CCCC3=O)c2)c1 was read as sPLA2-III inh 0.2, Arrestin-AP2 inh 2.0, Lipid droplet -8.3, M18AAP inhibitor 2.1, CendR NRP1 mod 0.7, HTR2A ag 15.4*, MOR ag counter -0.4 and HTR2A ag conf -2.7.
`CC[C@]1(C(=O)OC)[C@H]2C(=O)N(Cc3ccccc3)C(=O)[C@H]2[C@H]2CN(C)C(=NCc3ccccc3)N21` gave Arrestin-AP2 inh 16.1, CendR NRP1 mod -3.8, HTR2A ag 21.3*, MOR ag counter -0.4 and HTR2A ag conf -2.5.
For CC1(C(=O)NS(=O)(=O)c2ccccc2)CCN1C(=O)c1ccc(C2CCCCC2)cc1 (configuration not stated) the results were sPLA2-III inh -4.8, CendR NRP1 mod -3.3 and HTR2A ag -1.3.
Screening CN(Cc1ccco1)C(=O)CN1C(=O)C2(OCCCO2)c2ccccc21 returned sPLA2-III inh 1.2.
For C=CCNC(=O)/C(C#N)=C/c1c(N2CCN(c3cccc(Cl)c3)CC2)nc2c(C)cccn2c1=O the results were sPLA2-III inh 7.7, Arrestin-AP2 inh -7.3, Lipid droplet -2.9, M18AAP inhibitor 3.0, CendR NRP1 mod -19.1, HTR2A ag 19.9*, MOR ag counter -0.7 and HTR2A ag conf 6.0.
Screening CCOC(=O)CSc1ccc(S(=O)(=O)N(CC)CC)cc1[N+](=O)[O-] returned sPLA2-III inh -15.9, Arrestin-AP2 inh 22.0, Lipid droplet -1.9, M18AAP inhibitor 6.7, CendR NRP1 mod 8.8, HTR2A ag 17.0*, MOR ag counter -0.5 and HTR2A ag conf -3.5.
`COc1cccc(NC(=O)Nc2c(-c3ccc(C(F)(F)F)cc3)nc3ncccn23)c1` gave sPLA2-III inh -17.1.
`O=C(CSc1nc2c(cnn2-c2ccc(F)cc2)c(=O)[nH]1)N1CCCCC1` gave sPLA2-III inh 0.0, Arrestin-AP2 inh -3.8, Lipid droplet -2.3, M18AAP inhibitor -4.4, CendR NRP1 mod -13.5, HTR2A ag 15.2*, MOR ag counter -0.6 and HTR2A ag conf -3.0.
Screening CC/C(=N\NC(=O)C1CCCC1)c1ccc(Br)cc1 returned sPLA2-III inh 7.8, Arrestin-AP2 inh -5.9, Lipid droplet -2.9, M18AAP inhibitor -5.1, CendR NRP1 mod 15.3, HTR2A ag 18.4*, MOR ag counter -0.7 and HTR2A ag conf -2.5.
COC(=O)CSc1ncnc2c(C)csc12 was read as sPLA2-III inh -4.6, Arrestin-AP2 inh 4.9, Lipid droplet 8.9, M18AAP inhibitor 0.2, CendR NRP1 mod 4.8 and HTR2A ag 6.1.
CC1=C(C(=O)N(C(C)C)C(C)C)CC(CC(=O)NCc2cccs2)C(=O)N1Cc1ccccc1 (configuration not stated) was read as sPLA2-III inh 7.2, CendR NRP1 mod 5.2 and HTR2A ag -3.7.
CCOc1ccc(Nc2cc3n(c(=O)n2)CCc2cc(OC)c(OC)cc2-3)cc1 was read as sPLA2-III inh 8.8, Arrestin-AP2 inh -0.4, Lipid droplet -27.8, M18AAP inhibitor 5.1, CendR NRP1 mod 1.3 and HTR2A ag 2.6.
Screening COc1ccc(COC(=O)C2=C(C)NC(=O)NC2c2cccc(Br)c2)cc1 (configuration not stated) returned sPLA2-III inh -8.1, Arrestin-AP2 inh 18.1, Lipid droplet -0.9, M18AAP inhibitor 0.7, CendR NRP1 mod 3.4, HTR2A ag 15.7*, MOR ag counter -0.5 and HTR2A ag conf 15.6*.
Screening CN1CCn2cnc(C(=O)Nc3ccc(CNC(=O)OC(C)(C)C)cc3)c2C1=O returned sPLA2-III inh 17.0, CendR NRP1 mod -1.3, HTR2A ag 16.2*, MOR ag counter -0.6 and HTR2A ag conf -3.3.
